Assay results as given in ChEMBL document CHEMBL2331235, “Solphenazines A-F, glycosylated phenazines from Streptomyces sp. strain DL-93” (J Nat Prod, 2013).
Calls of active or inactive are those of the source. The calls are words filed in the database; no cut-off is given here.

What was measured:
[1] = test system: Pseudomonas aeruginosa; experiment: Antimicrobial activity against Pseudomonas aeruginosa ATCC 27853 by microbroth dilution assay; type: functional
[2] = test system: Staphylococcus aureus; experiment: Antimicrobial activity against methicillin-resistant Staphylococcus aureus ATCC 43300 by microbroth dilution assay; type: functional
[3] = test system: Cryptococcus neoformans; experiment: Antimicrobial activity against Cryptococcus neoformans ATCC 66031 by microbroth dilution assay; type: functional
[4] = test system: HCT16; experiment: (§1) Cytotoxicity against human […] cells after 72 hrs by MTT assay; type: functional, cell-based
How it was run: (§2)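 Vero cells in MEM and HCT-116 cells in RPMI, each with 10% FBS, 1% penicillin–streptomycin and 1% Glutamax. Cells were seeded at 3.0 × 10^4 per well and left to adhere overnight. Medium was replaced, and compounds in DMSO were added to a final 150–0.1 μM. Cells were incubated 72 h at 37 °C in 4.5% CO2 (humidified), then viability was read by MTT.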

[5] = test system: Streptomyces scabiei; experiment: Antimicrobial activity against Streptomyces scabies LK 82 at 25 ug/disk after 2 days by disk diffusion assay; type: functional
How it was run: (§3)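 S. scabies grown 5 days in liquid ISP2, diluted 1:10 in molten ISP2 agar. Paper discs carrying 25 μg compound (applied in 20 μL methanol) were set on a thin agar layer and overlaid with 10 mL of the seeded agar (double-layer method). Plates were incubated 2 days at 30 °C, and inhibition zone diameters were measured.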

[6] = test system: Acinetobacter baumannii; experiment: Antimicrobial activity against Acinetobacter baumannii ATCC 19606 by microbroth dilution assay; type: functional; details: ATCC 19606 = CIP 70.34 = JCM 6841
[7] = test system: Bacillus spizizenii; experiment: Antimicrobial activity against Bacillus subtilis ATCC 6633 by microbroth dilution assay; type: functional
[8] = test system: Streptomyces scabiei; experiment: Antimicrobial activity against Streptomyces scabies NRRL B 2795 at 25 ug/disk after 2 days by disk diffusion assay; type: functional; how it was run: as §3
[9] = test system: Candida albicans; experiment: Antimicrobial activity against Candida albicans ATCC 10231 by microbroth dilution assay; type: functional
[10] = test system: Escherichia coli; experiment: Antimicrobial activity against Escherichia coli ATCC 25922 by microbroth dilution assay; type: functional
[11] = test system: Klebsiella pneumoniae; experiment: Antimicrobial activity against Klebsiella pneumoniae ATCC 13883 by microbroth dilution assay; type: functional
[12] = test system: Enterococcus faecalis; experiment: Antimicrobial activity against vancomycin-resistant Enterococcus faecalis ATCC 51299 by microbroth dilution assay; type: functional
[13] = test system: Vero; experiment: (§4) Cytotoxicity against African green monkey Vero cells at 150 uM after 72 hrs by MTT assay; type: cell-based; details: chlorocebus sabaeus, vero, 72 h, 150 µM; how it was run: as §2
[14] = as §1; type: functional, cell-based; how it was run: as §2
[15] = as §4; type: cell-based; details: chlorocebus sabaeus, Vero cells; read-out: GI; how it was run: as §2
[16] = molecular target: T1, Topoisomerase I (Bos taurus) (UniProt Q2HPH0); experiment: Inhibition of calf thymus topoisomerase-1-mediated supercoiled plasmid DNA relaxation after 15 mins by agarose gel electrophoresis
T1 sequence (whole entry): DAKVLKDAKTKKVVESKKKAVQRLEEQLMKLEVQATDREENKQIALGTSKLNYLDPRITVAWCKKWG
How it was run: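 Calf thymus Topo I (0.5 unit) with negatively supercoiled pBR322 (0.3 μg) in 50 mM Tris-HCl pH 7.5, 1 mM MgCl2, 0.5 mM DTT and 50 μg/mL BSA. Camptothecin was the control. Reactions ran 15 min at 37 °C and were stopped on ice with an EDTA/sarkosyl loading dye. Relaxed versus supercoiled DNA was resolved by agarose gel, in duplicate.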

[17] = molecular target: T1, Topoisomerase I (Bos taurus); experiment: Inhibition of calf thymus topoisomerase-1-mediated DNA intercalation using relaxed pBR322 after 15 mins
How it was run: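 Unwinding (intercalation) assay: relaxed pBR322 (0.3 μg) with 1 unit calf thymus Topo I in 50 mM Tris-HCl pH 7.5, 1 mM MgCl2, 0.5 mM DTT and 50 μg/mL BSA. Compound was added in DMSO, with ethidium bromide as control. After 15 min at 37 °C, reactions were treated with SDS and proteinase K and phenol-extracted. DNA was run on 1.2% agarose in TAE, and supercoiled DNA was quantified after staining.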

[18] = molecular target: DNA topoisomerase 2-alpha (Homo sapiens) (UniProt P11388); experiment: Inhibition of topoisomerase-2 (unknown origin)-mediated DNA cleavage […] by agarose gel electrophoresis
Sequence of DNA topoisomerase 2-alpha (Homo sapiens) (P11388 whole entry): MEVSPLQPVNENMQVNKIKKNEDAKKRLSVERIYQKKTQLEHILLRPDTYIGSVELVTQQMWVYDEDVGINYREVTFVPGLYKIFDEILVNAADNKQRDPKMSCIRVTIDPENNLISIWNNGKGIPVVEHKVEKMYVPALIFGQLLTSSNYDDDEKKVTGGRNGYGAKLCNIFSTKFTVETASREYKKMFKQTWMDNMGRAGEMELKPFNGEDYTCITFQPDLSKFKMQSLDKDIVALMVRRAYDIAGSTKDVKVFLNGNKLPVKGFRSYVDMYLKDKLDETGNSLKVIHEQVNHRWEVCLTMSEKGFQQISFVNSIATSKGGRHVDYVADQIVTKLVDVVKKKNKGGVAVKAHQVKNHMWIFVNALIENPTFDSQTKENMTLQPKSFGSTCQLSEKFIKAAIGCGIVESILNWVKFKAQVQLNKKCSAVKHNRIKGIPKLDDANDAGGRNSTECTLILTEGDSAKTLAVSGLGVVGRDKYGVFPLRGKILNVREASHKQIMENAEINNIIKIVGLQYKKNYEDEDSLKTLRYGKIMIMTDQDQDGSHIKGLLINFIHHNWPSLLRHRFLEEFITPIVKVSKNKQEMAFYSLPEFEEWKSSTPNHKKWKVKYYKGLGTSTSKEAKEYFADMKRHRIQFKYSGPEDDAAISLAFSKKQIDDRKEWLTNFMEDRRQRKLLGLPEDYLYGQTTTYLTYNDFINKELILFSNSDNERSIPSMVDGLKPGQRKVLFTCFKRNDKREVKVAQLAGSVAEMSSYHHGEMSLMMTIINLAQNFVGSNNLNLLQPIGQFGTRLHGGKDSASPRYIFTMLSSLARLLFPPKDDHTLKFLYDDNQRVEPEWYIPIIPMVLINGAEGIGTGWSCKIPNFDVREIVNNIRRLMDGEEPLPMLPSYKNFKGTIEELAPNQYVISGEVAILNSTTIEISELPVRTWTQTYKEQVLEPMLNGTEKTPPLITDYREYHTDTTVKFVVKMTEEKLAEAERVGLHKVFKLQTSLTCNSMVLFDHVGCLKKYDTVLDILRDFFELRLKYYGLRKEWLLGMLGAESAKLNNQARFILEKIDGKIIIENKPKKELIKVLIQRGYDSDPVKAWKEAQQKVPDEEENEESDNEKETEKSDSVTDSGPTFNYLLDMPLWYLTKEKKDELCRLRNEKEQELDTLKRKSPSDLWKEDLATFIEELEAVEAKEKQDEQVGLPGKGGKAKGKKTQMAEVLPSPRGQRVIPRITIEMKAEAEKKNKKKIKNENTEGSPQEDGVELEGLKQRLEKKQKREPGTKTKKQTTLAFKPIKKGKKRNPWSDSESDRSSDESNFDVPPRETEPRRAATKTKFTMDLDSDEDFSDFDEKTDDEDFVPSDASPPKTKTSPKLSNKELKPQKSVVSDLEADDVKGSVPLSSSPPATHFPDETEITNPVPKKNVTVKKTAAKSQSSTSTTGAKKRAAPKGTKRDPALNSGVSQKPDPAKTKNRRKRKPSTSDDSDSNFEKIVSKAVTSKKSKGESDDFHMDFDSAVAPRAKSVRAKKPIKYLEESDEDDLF
How it was run: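 Human Topo II cleavage assay: 5 units enzyme with 0.3 μg kDNA in the decatenation buffer without potassium glutamate, with etoposide as control. Reactions ran 10 min at 37 °C, then SDS to 1% for 10 min, then 40 mM EDTA and 100 μg/mL proteinase K for 1 h at 50 °C. Products were run on ethidium-containing 1.2% agarose. Linear DNA was compared with and without compound, at least in duplicate.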

[19] = molecular target: T2, DNA topoisomerase 1 (Homo sapiens) (UniProt P11387); experiment: Inhibition of topoisomerase-1 (unknown origin)-mediated DNA cleavage after 15 mins by agarose gel electrophoresis
T2 sequence (whole entry): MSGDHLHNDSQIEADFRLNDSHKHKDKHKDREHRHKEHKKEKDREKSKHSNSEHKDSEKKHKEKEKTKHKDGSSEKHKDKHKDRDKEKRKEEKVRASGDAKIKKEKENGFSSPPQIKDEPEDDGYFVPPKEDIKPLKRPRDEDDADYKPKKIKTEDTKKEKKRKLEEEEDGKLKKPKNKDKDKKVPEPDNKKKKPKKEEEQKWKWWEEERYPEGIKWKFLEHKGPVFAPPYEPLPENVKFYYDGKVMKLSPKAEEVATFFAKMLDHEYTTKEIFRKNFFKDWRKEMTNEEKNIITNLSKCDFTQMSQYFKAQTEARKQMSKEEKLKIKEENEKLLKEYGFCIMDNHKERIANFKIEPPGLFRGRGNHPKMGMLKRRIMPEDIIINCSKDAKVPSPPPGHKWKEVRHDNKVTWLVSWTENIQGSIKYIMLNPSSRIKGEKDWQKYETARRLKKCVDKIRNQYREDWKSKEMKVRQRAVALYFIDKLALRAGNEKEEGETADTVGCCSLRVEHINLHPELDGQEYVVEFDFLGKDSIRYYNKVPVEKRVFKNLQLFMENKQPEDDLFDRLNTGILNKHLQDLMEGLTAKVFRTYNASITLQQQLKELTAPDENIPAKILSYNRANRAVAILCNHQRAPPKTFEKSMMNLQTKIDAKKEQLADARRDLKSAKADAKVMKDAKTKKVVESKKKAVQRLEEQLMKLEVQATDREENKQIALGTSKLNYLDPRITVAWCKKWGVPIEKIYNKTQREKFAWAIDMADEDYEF
How it was run: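 Topo I cleavage assay: 2 units Topo I with 0.3 μg pBR322 in the unwinding buffer, with camptothecin as control. Reactions ran 10 min at 37 °C, then SDS to 1% for 10 min, then 40 mM EDTA and 100 μg/mL proteinase K for 15 min at 37 °C. DNA was phenol-extracted and run on 1.2% agarose containing 0.5 μg/mL ethidium bromide. Nicked DNA was compared with and without compound, at least in duplicate.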

[20] = test system: Vero; experiment: Cytotoxicity against African green monkey Vero cells after 72 hrs by MTT assay; type: cell-based; details: Chlorocebus sabaeus; how it was run: as §2
[21] = test system: Escherichia coli; experiment: Inhibition of Escherichia coli topoisomerase-2-mediated DNA cleavage after 15 mins by agarose gel electrophoresis

Structure (SMILES) | MIC [1] [µg/mL] | MIC [2] [µg/mL] | MIC [3] [µg/mL] | Activity [4] | Activity [5] | MIC [6] [µg/mL] | MIC [7] [µg/mL] | Activity [8] | MIC [9] [µg/mL] | MIC [10] [µg/mL] | MIC [11] [µg/mL] | MIC [12] [µg/mL] | Activity [13] | further results
O=C(O)c1cccc2nc3c(C(=O)O)cccc3nc12 | > 25 | > 25 | > 25 | inactive | inactive | > 25 | > 25 | inactive | > 25 | > 25 | > 25 | > 25 | Non-toxic | 
CC(=O)O[C@@H]1[C@@H](O)[C@H](C)O[C@@H](OC(=O)c2cccc3nc4c(C(=O)O[C@@H]5O[C@@H](C)[C@H](O)[C@@H](OC(C)=O)[C@H]5O)cccc4nc23)[C@@H]1O [SOPHENAZINE C] | > 25 | > 25 | > 25 |  | inactive | > 25 | > 25 | inactive | > 25 | > 25 | > 25 | > 25 |  | 
C[C@@H]1O[C@@H](Oc2cccc3nc4c(C(=O)O)cccc4nc23)[C@H](O)[C@H](O)[C@H]1O [IZUMINOSIDE A] | > 25 | > 25 | > 25 | inactive | inactive | > 25 | > 25 | inactive | > 25 | > 25 | > 25 | > 25 | Non-toxic | 
COC(=O)c1cccc2nc3c(O[C@@H]4O[C@@H](C)[C@H](O)[C@@H](O)[C@H]4O)cccc3nc12 [SOPHENAZINE E] | > 25 | > 25 | > 25 | inactive | inactive | > 25 | > 25 | inactive | > 25 | > 25 | > 25 | > 25 | Non-toxic | 
C[C@@H]1O[C@@H](OC(=O)c2cccc3nc4c(C(=O)O)cccc4nc23)[C@H](O)[C@H](O)[C@H]1O [IZUMINOSIDE C] | > 25 | > 25 | > 25 | inactive | inactive | > 25 | > 25 | inactive | > 25 | > 25 | > 25 | > 25 | Non-toxic | 
CC(=O)O[C@@H]1[C@@H](O)[C@H](C)O[C@@H](OC(=O)c2cccc3nc4c(C(=O)O[C@@H]5O[C@@H](C)[C@H](O)[C@@H](O)[C@H]5O)cccc4nc23)[C@@H]1O [SOPHENAZINE B] | > 25 | > 25 | > 25 |  | inactive | > 25 | > 25 | inactive | > 25 | > 25 | > 25 | > 25 |  | EC50 [14]: 52 µM; inhibition at 72 h, 150 µM [15]: 30%
C[C@@H]1O[C@@H](OC(=O)c2cccc3nc4c(O[C@@H]5O[C@@H](C)[C@H](O)[C@@H](O)[C@H]5O)cccc4nc23)[C@H](O)[C@H](O)[C@H]1O [SOPHENAZINE D] | > 25 | > 25 | > 25 | inactive | inactive | > 25 | > 25 | inactive | > 25 | > 25 | > 25 | > 25 | Non-toxic | 
C[C@@H]1O[C@@H](OC(=O)c2ccc(O)cc2)[C@H](O)[C@H](O)[C@H]1O | > 25 | > 25 | > 25 |  | inactive | > 25 | > 25 | inactive | > 25 | > 25 | > 25 | > 25 |  | 
C[C@@H]1O[C@@H](Oc2cccc3nc4c(O[C@@H]5O[C@@H](C)[C@H](O)[C@@H](O)[C@H]5O)cccc4nc23)[C@H](O)[C@H](O)[C@H]1O [SOPHENAZINE F] | > 25 | > 25 | > 25 |  | inactive | > 25 | > 25 | inactive | > 25 | > 25 | > 25 | > 25 |  | EC50 [14]: 45 µM
C[C@@H]1O[C@@H](OC(=O)c2cccc3nc4c(C(=O)O[C@@H]5O[C@@H](C)[C@H](O)[C@@H](O)[C@H]5O)cccc4nc23)[C@H](O)[C@H](O)[C@H]1O [SOPHENAZINE A] | > 25 | > 25 | > 25 |  | inactive | > 25 | > 25 | inactive | > 25 | > 25 | > 25 | > 25 |  | inhibition [16]: inactive; EC50 [14]: 18 µM; inhibition [17]: inactive; inhibition [18]: inactive; inhibition [19]: inactive; EC50 [20]: 84 µM; inhibition [21]: inactive
CNc1ccc(C(=O)O[C@@H]2O[C@@H](C)[C@H](O)[C@@H](O)[C@H]2O)cc1 | > 25 | > 25 | > 25 |  | inactive | > 25 | > 25 | inactive | > 25 | > 25 | > 25 | > 25 |  | 
